Assay outcomes: PubChem, several laboratories
MT stabilize HCS: microtubule stabilization, imaging screen. HeLa tubulin immunostaining HCS, 24 h; share of cells brighter than vehicle mean+2SD. AID 2205. % tubulin-high responders, % at 10 µM. 200,000 compounds, 0.83% hits;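 active means plate Z-score above 3 for both tubulin-high and condensed-nucleus cell shares, with cell loss under 80%, at 10 µM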;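 further: anti alpha tubulin signal scored within the nucleus-defined area of each cell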
Autophagy HCS: autophagy modulation, high-content screen; MEF GFP-LC3 puncta imaging; test concentration mostly 10 µM; calls only at 10 µM (by protocol); 190,000 compounds, 0.98% hits; AID 463193;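 active means percentage of spot-positive cells more than 3 SD above its plate mean, without a fluorescence outlier flag or 80% toxicity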;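 further: spot-positive cell cutoff set from DMSO-treated cells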
bCat nuc transl: alters nuclear translocation of beta-catenin in HeLa cells | immunofluorescence imaging | nuclear translocation activity, % at 5 µM | 190,000 compounds, 0.3% hits | AID 1665;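 active means nuclear translocation activity above 50% at 5 µM, with a well cell count of 50 or more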;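 further: per-cell ratio of nuclear to cytoplasmic median beta-catenin stain intensity; plate controls were DMSO negative control for no effect and GSK-3 inhibitor IX positive control for full effect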
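assay system = human HeLa cells, endogenous beta-catenin | times = compound treatment 24 h, 37°C, 5% CO2 | detection = Anti-beta-catenin immunofluorescence on PFA-fixed, Triton-permeabilized cells, DAPI nuclei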
Wee1 stabilizer: blocks degradation of human Wee1 kinase; P30291; HeLa Luc-Wee1K328M stability, luciferase luminescence; 100% = proteasome inhibitor MG132 effect; reporter increase, % at 5 µM; 220,000 compounds, 1.2% hits;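 active means activation above the mean of all tested compounds plus 3 SD, set per screening run, cut at about 8.8% in these data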;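 further: cells exposed to compound for 20 h before luminescence read; 0% = DMSO alone and 100% = MG132 at 30 µM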
Target sequence (P30291 whole entry K328M): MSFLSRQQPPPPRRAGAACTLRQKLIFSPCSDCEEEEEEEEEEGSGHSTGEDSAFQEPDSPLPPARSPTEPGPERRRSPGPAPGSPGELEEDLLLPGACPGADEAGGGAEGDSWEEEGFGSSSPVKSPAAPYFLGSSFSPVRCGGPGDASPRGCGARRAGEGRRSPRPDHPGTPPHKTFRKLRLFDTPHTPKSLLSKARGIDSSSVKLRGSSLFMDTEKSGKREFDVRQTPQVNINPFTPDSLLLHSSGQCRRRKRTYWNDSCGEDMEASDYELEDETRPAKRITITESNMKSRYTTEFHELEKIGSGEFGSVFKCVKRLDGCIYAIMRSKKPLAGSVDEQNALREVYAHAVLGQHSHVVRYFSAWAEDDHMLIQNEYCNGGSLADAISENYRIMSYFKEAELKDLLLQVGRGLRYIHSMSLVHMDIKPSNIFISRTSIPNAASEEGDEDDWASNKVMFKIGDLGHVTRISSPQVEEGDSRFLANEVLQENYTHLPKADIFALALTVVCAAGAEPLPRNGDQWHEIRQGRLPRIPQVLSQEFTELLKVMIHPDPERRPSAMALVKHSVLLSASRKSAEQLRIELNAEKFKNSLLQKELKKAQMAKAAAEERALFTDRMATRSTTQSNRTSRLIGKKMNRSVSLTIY
Insulin prom up: MIN6 insulin promoter up-regulation. MIN6 insulin promoter-GFP reporter, high-content imaging; active compounds read high. z-score at 5 µM. 190,000 compounds, 0.3% hits. AID 1625;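 active means z-score above 3 at 5 µM with at least 500 cells counted in the well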
Wee1 stab conf: confirmation of human Wee1 degradation inhibitors | activation, % at 5 µM | 1,100 compounds, 4% hits | shares compounds with Wee1 stabilizer | HeLa Luc-Wee1K328M degradation, luminescence; vehicle 0%, proteasome-blocked wells 100%; in the data active means activation above about 8.9%
Numbers without * were called inactive; i = inactive; nt = no result given; + = active, no number. Rows were chosen to be rich in hits. Some 2.9% of all compounds tested hit in one or more screens of this group.

SMILES	MT stabilize HCS	Autophagy HCS	bCat nuc transl	Wee1 stabilizer	Insulin prom up	Wee1 stab conf
CC1(C)Nc2ccccc2C(=O)N1NS(=O)(=O)c1ccccc1	3	i	1	11*	-0.02	5
COc1cc(/C=C2\COC/C(=C\c3ccc(O)c(OC)c3)C2=O)ccc1O	nt	nt	-1	-3	-0.84	nt
NS(=O)(=O)c1ccc(NC(=S)NC(=O)c2cccs2)cc1	nt	nt	-2	19*	1.5	3
COc1ccc2[nH]c(CN3CCN(C(C)C)C(CCO)C3)c(C)c2c1 (stereo not given)	3	i	0	20*	-1.2	2
Cn1c(=O)c2[nH]c(N3CCN(c4ccccn4)CC3)nc2n(C)c1=O	2	i	4	0	1.4	nt
S=c1[nH]nc(Nc2ccc(Cl)cc2)s1	nt	nt	2	15*	-0.01	0
COc1ccccc1-n1cnnc1SCC(=O)Nc1nc(C)c(Cl)cc1Cl	4	i	0	13*	0.38	3
CC(=O)c1c(C)[nH]c(C(=O)NCc2ccco2)c1C	1	i	0	12*	-1.1	4
CC(C)CNC(=O)c1ccc(NC(=O)c2cccs2)cc1	1	i	nt	2	-0.31	nt
CCOC(=O)Cn1c(C(C)=O)nc2ccccc21	5	i	-5	12*	0.44	0
COc1cccc(CN(c2ccc3c(c2)CCC3)S(=O)(=O)c2ccc(-n3cnnn3)c(OC)c2)c1	3	i	-1	4	0.42	nt
CCc1cccc(N(C)C(N)=Nc2cccc3ccccc23)c1	nt	nt	1	nt	-1.6	nt
CCOC(=O)c1cc(C#N)c(Oc2ccccc2)nc1-c1ccccc1	1	i	-3	-3	0.04	nt
C=CCn1c(SCc2c(C)noc2C)nc2sc3c(c2c1=O)CCCC3	20	i	2	-2	-2.4	nt
NC(=O)C1=C[C@H](c2csc3ccccc23)C[C@H](OCCCCO)O1	1	i	0	11*	0.03	0
C(=N\Nc1nc2ccccc2[nH]1)/c1ccc2c(c1)OCO2	3	i	3	12*	-0.98	3
CC(=O)Cn1nnc2sc3c(c2c1=O)CCC(C(C)(C)C)C3 (stereo not given)	5	i	1	0	-1.2	nt
CC1(C)Cc2nc3sc4c(=O)n(CC(N)=O)cnc4c3cc2CO1	2	i	-2	2	0.72	nt
COCc1cc(=O)n2[nH]c(C(C)(C)C)cc2n1	nt	nt	0	6	-0.74	nt
COc1ccc(Cl)c2c1[nH]c1nc(SCc3cccnc3)nnc12	2	i	2	13*	0.5	-1
CCN(/C=N/c1sc2c(c1C#N)CCCCC2)CC	5	i	-1	13*	-0.22	4
CCOc1ccc(-n2cc(C(=O)Nc3cccc(OC)c3)c3cc(OC)c(OC)cc3c2=O)cc1	4	i	-4	-1	-1.2	nt
C=C1C(C(=O)Nc2ccccc2)C1C(=O)Nc1ccccc1 (stereo not given)	nt	nt	0	-2	0.98	nt
CC(C)N(c1ccccc1)c1ccc(NC(=O)COC(=O)CCN2C(=O)c3cccc([N+](=O)[O-])c3C2=O)cc1	4	i	0	20*	0.15	-1
CC12C(=O)N(c3nccs3)C(=O)C1C1C=CC2C1 (stereo not given)	1	i	nt	0	nt	nt
SMILES	MT stabilize HCS	Autophagy HCS	bCat nuc transl	Wee1 stabilizer	Insulin prom up	Wee1 stab conf
O=C(Nc1ccc(C(=O)N2CCCC2)cc1)c1ccc2c(c1)OCO2	2	i	-2	-1	-0.66	nt
Cc1ccccc1-c1ncc(CN2CCN(C3CCCC3)C(CCO)C2)cn1 (stereo not given)	3	i	6	-2	0.26	nt
CC(=O)C(Sc1ncnc2sc3c(c12)CCCC3)C(C)=O	7	i	1	-1	-0.32	nt
Cc1cccc(-n2ncc3c(NCc4ccccc4)ncnc32)c1	6	i	-1	0	nt	nt
CCc1cc2cc(C)cc(C)c2nc1SCC(=O)Nc1cc(C)on1	2	i	0	11*	-0.23	0
CCOC(=O)c1c(-c2ccccc2)csc1NC(=O)CSc1nnc(C)s1	2	i	4	12*	-0.83	-1
Cc1ccc2nc(NC(=O)Cc3cccs3)sc2c1	2	i	nt	5	nt	nt
CC1CC(C)CN(C(=O)Nc2ccccc2F)C1 (stereo not given)	nt	nt	-1	19*	0.41	1
O=C(Nc1ccccc1)C1=C[C@H](c2ccc(Br)cc2)C[C@H](OCc2ccc(CO)cc2)O1	2	i	-2	11*	-0.53	5
CCN(CC(=O)Nc1ccc(OC)c(Cl)c1)CC(=O)NC(C)C	1	i	-1	-1	0.18	nt
COc1cc(C2=NOC(C(=O)NCc3cccs3)C2)cc(OC)c1OC (stereo not given)	27	i	nt	11*	0.75	15*
CNC(=S)Nc1ccc(OCc2ccccc2)cc1	6	i	2	1	0.11	nt
CCOC(=O)C1CCN(C(=O)c2oc3ccc(S(=O)(=O)N4CC(C)CC(C)C4)cc3c2C)CC1 (stereo not given)	3	i	0	11*	0.25	-2
CCOc1ccc(OCCn2ccnc2)cc1	2	i	nt	-2	1.1	nt
N#Cc1ccc(-c2csc(NC3=NCCCCC3)n2)cc1	7	i	nt	15*	-0.29	2
COc1ccc(N2CCN(C(=O)c3c(C)nn(-c4ccccc4)c3C)CC2)cc1	3	i	-2	-3	-0.22	nt
O=C1NC(=Nc2ccccc2)S/C1=C/c1cccs1	5	i	5	3	-0.88	nt
Cc1ccsc1/C=C1\CCc2ccccc2C1=O	3	i	nt	16*	0.22	0
C=CCn1c(SCC(=O)NCC2CCCO2)nnc1-c1ccccc1 (stereo not given)	2	i	-2	4	0.72	nt
O=C(Nc1ccc2c(c1)OCCO2)c1cncc(Br)c1	2	i	-2	0	0.9	nt
O=C(NC1CCN(Cc2nnnn2CCc2ccccc2)CC1)c1ccccc1F	2	i	0	12*	nt	-1
CC(=O)Nc1ccccc1C(=O)C(=O)Nc1ccc(C)c(F)c1	2	i	-3	18*	0.54	8
Cc1ccc2cc3c(N)c(C(=O)Nc4c(C)[nH]c(=O)[nH]c4=O)sc3nc2c1	4	+	1	12*	nt	-2
O=C(C1=C[C@@H](c2coc3ccccc3c2=O)C[C@@H](OCc2ccc(CO)cc2)O1)N1CCN(Cc2ccc3c(c2)OCO3)CC1	2	i	2	23*	0.52	-2
CCSc1nnc(NC(=O)c2ccc(Br)s2)s1	2	i	0	0	-0.16	nt
COc1cc(/C=N/N=C/c2cc(OC)c(O)c(OC)c2)cc(OC)c1O	1	i	0	0	nt	nt
CC(=O)c1cccc(NC(=O)N2CCC(c3ccc(C)cc3)C2)c1 (stereo not given)	4	i	0	14*	0.54	2
